This is a sample that favours compounds with a hit; in the whole collection about 3.4% have one here.
TRPML3 agonist = human TRPML3 channel agonists, primary screen, cell-based, HEK293 TRPML3-YFP, Fluo-8 calcium fluorescence, 3 µM; AID 1448, 2008; 100% = the carbachol control signal; Mucolipin-3 (Homo sapiens), Q8TDD5; 0.29% of 220,000 active; activation, % at 3 µM;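 active means activation above its plate's cutoff, the mean activation of the plate's test wells plus 3 SD, cut at about 12% in these data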;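 further: 0% = DMSO only wells and 100% = carbachol wells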
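system = HEK293 cells stably carrying human TRPML3-YFP | doses = one concentration, 3 µM nominal, 0.3% DMSO | timing = dye loading 1 h 37 °C then 30 min ambient, 125 s read | detection = Fluo-8 calcium dye fluorescence, ex 470-495, em 515-575 nm | benchmarks = high control carbachol 87 µM, low control DMSO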
LANA-H2B inh = blockers of LANA interaction with H2A/H2B – biochemical, FP readout, HTS, primary screen; Protein LANA1 (Human herpesvirus 8 type P (isolate GK18)), Q9QR71; inhibition, % (test concentration not listed); 0.6% of 320,000 active; cell-free LANA-H2A/H2B peptide, fluorescence polarization; in the data active means inhibition mostly above about 10%, no sharp cut-off; inactive means mostly below about 6.7%
Target sequence (Q9QR71 whole entry, looked up): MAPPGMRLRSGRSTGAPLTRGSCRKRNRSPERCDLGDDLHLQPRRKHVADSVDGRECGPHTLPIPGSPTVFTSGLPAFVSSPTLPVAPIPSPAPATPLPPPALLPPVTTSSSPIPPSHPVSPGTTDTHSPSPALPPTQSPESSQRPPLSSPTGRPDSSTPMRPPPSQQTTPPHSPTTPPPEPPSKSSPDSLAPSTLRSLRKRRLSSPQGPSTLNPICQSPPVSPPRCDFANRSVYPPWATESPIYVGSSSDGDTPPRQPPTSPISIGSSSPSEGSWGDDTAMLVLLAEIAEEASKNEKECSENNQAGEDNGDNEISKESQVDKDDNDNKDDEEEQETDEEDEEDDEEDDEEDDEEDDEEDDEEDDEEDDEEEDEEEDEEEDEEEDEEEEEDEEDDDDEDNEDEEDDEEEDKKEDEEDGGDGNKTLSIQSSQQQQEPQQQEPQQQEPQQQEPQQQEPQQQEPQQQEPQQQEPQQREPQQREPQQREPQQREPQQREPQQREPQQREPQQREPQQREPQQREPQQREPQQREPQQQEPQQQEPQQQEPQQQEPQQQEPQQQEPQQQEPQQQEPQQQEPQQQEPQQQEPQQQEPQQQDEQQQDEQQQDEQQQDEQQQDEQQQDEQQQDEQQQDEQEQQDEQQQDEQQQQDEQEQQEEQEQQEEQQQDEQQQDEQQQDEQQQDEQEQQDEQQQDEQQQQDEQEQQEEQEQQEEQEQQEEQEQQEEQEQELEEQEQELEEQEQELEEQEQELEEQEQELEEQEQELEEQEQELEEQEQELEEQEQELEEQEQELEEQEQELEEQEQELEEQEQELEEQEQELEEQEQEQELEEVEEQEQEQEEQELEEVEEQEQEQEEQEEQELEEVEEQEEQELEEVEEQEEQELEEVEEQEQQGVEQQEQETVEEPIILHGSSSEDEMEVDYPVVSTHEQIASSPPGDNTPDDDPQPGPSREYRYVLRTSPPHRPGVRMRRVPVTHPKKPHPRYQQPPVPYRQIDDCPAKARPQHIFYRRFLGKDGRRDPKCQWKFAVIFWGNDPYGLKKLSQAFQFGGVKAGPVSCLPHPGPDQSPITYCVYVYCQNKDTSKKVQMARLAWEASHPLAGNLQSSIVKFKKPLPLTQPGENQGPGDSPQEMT
zfTRPN1 agonist = zebrafish TRPN1 channel agonists, primary screen, cell-based, HEK293, calcium fluorescence. transient receptor potential cation channel N1 (TRPN1/NompC), Danio rerio. HEK293 zebrafish TRPN1-YFP, Fluo-8 calcium fluorescence; 100% = response to 87 µM carbachol. activation, % at 3 µM. 0.18% of 220,000 active. AID 1424, 2008;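 active means activation above its plate's cutoff, the mean activation of test wells on that plate plus 3 SD, cut at about 19% in these data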;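 further: 0% = DMSO alone and 100% = 87 µM carbachol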
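Material: zebrafish TRPN1-YFP in HEK293 cells. Doses: one dose of 3 µM, 0.3% DMSO. Incubation: dye 1 h 37 °C plus 30 min RT. Measured by: intracellular calcium fluorescence with Fluo-8.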
GPR7 antagonist = GPR7 receptor antagonists, primary screen, cell-based, fluorescence, single concentration. Neuropeptides B/W receptor type 1 (Homo sapiens), P48145. GPR7-expressing cells, fluorescence antagonist assay. inhibition, % at 4.4 µM. 1.1% of 290,000 active; in the data active means inhibition above about 16%, passing the limit was not always enough;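 further: cells stimulated with the agonist NPW; 0% = agonist with vehicle and 100% = vehicle without agonist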
TAAR1 antag = human TAAR1 antagonists, primary screen, Fluo-8 calcium fluorescence, CHO RD-HGA16 cells; 1.5% of 360,000 active; inhibition, % at 3 µM; antagonist; Trace amine-associated receptor 1 (Homo sapiens), Q96RJ0;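 active means inhibition above a per-plate cutoff, the mean inhibition of test compounds on that plate plus 3 SD, cut at about 49% in these data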;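 further: 0% = DMSO plus EC80 beta-PEA response and 100% = DMSO alone without agonist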
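Test system: CHO RD-HGA16 cells bearing hTAAR1 | Reagent: β-PEA, EC80 | Compound dosing: 3 µM, single point | Schedule: Dye loading 75 min at 37 °C, then 30 min room temperature | Signal: Calcium fluorescence with Fluo-8 | Evaluation: Percent inhibition of PEA-evoked calcium signal, max/basal emission ratio | Control set: DMSO-only wells and EC80 β-PEA-stimulated wells | Repeats: Singlicate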
TAAR1 agonist = human TAAR1 agonists, primary screen, Fluo-8 calcium fluorescence, CHO RD-HGA16 cells | Trace amine-associated receptor 1 (Homo sapiens), Q96RJ0 | vehicle wells 0%, saturating PEA agonist 100% | activation, % at 3 µM | 0.99% of 360,000 active | AID 624467, 2012;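 active means activation above the mean activation of all test compounds in the run plus 3 SD, cut at about 38% in these data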
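Test system: RD-HGA16 (CHO) cells co-expressing Gα16 and hTAAR1 / Benchmarks: DMSO vehicle as 0%, PEA at EC100 as 100% / Repeats: no replicates (n 1) / Measure: % activation from peak over basal fluorescence ratio, DMSO-to-PEA scaled / Timing: 17-24 h plating, Fluo-8 75 min 37 °C, 30 min RT / Technique: kinetic Fluo-8 calcium fluorescence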
* = called active by the depositor.

For Cn1c(=O)[nH]c(=O)c2c1[nH]c(=S)n2Cc1ccc(Cl)cc1 the results were LANA-H2B inh 1, GPR7 antagonist -5, TAAR1 antag -12 and TAAR1 agonist 3.
`CNC(=O)c1ccsc1NC(=O)c1ccc2c(c1)CCCC2` gave TRPML3 agonist 1, LANA-H2B inh -3, zfTRPN1 agonist 1, GPR7 antagonist -18, TAAR1 antag 51* and TAAR1 agonist 3.
CCOC(=O)N1CCC(NC(=O)c2cc(S(=O)(=O)N3CCOCC3)ccc2F)CC1 was read as TRPML3 agonist 1, LANA-H2B inh -6, zfTRPN1 agonist 2 and GPR7 antagonist 2.
Screening COCCOC(=O)c1c(C)nc(SCC(=O)Nc2cccc3ccccc23)c(C#N)c1-c1ccco1 returned TRPML3 agonist 0, LANA-H2B inh 2, zfTRPN1 agonist -2, GPR7 antagonist 4, TAAR1 antag 51* and TAAR1 agonist 2.
`C[C@@H]1CN(c2ccc(N3CCN(C(=O)OC(C)(C)C)C[C@@H]3C)cc2C#N)CCN1Cc1ccccc1` gave TAAR1 antag 30 and TAAR1 agonist -1.
O=C(Nc1ccccc1C(=O)O)c1cc(S(=O)(=O)N2CCCCC2)c(Cl)cc1Cl was read as LANA-H2B inh -9, GPR7 antagonist 12, TAAR1 antag -54 and TAAR1 agonist -6.
For O=C(Nc1cccnc1)c1ccc(COc2cc(Cl)ccc2Cl)o1 the results were TRPML3 agonist 0, LANA-H2B inh 4, zfTRPN1 agonist 0, GPR7 antagonist 23, TAAR1 antag 16 and TAAR1 agonist 1.
`Cc1ccc(C(=O)CCC(=O)Nc2ccc(Cl)c(S(=O)(=O)Nc3cccc(Cl)c3)c2)cc1` gave TRPML3 agonist 0, LANA-H2B inh 2, zfTRPN1 agonist 0, GPR7 antagonist 5, TAAR1 antag -9 and TAAR1 agonist 4.
For Cc1cccc(OCc2nnc(SCC(=O)Nc3sc(C)c(C)c3C#N)n2C)c1 the results were TRPML3 agonist 1, LANA-H2B inh 4, zfTRPN1 agonist 0, GPR7 antagonist -9, TAAR1 antag 22 and TAAR1 agonist 42*.
CN(CC(=O)Nc1ccccc1Br)C(=O)CCC1CCCC1 was read as LANA-H2B inh -9, GPR7 antagonist 4, TAAR1 antag -1 and TAAR1 agonist -2.
c1ccc(CNc2c(-c3cccc(SC4CCCCC4)c3)nc3ccccn23)cc1 was read as LANA-H2B inh 5, TAAR1 antag 55* and TAAR1 agonist 2.
For CC(C)CNc1cccc2c1S(=O)(=O)N[C@@H](C)CO2 the results were TAAR1 antag -21 and TAAR1 agonist 6.
Screening O=C(NS(=O)(=O)Nc1ccccc1)C1=C(N2CCCC2)COC1=O returned LANA-H2B inh 2, TAAR1 antag -17 and TAAR1 agonist 4.
`CCOC(=O)C1CCN(C(=O)c2ccc(N3CCCC3=O)cc2)CC1` gave LANA-H2B inh 1, TAAR1 antag 1 and TAAR1 agonist 1.
Screening COc1ccc(-c2csc(NC(=O)c3ccc(S(C)(=O)=O)cc3)n2)cc1 returned TRPML3 agonist 3, LANA-H2B inh 4, zfTRPN1 agonist 14, GPR7 antagonist -8, TAAR1 antag 53* and TAAR1 agonist 27.
Cc1sc2ncnc(NCC3COc4ccccc4O3)c2c1C (stereo not given) was read as TRPML3 agonist 2, LANA-H2B inh -5, zfTRPN1 agonist 9, GPR7 antagonist 15, TAAR1 antag 12 and TAAR1 agonist 1.
For CCCCCCC(=O)NNC(=O)c1c(O)c2ccccc2n(CC)c1=O the results were TRPML3 agonist 1, LANA-H2B inh -6, zfTRPN1 agonist 0, GPR7 antagonist 7, TAAR1 antag 0 and TAAR1 agonist 21.
For COc1cc(NC(=O)c2ccco2)c(C(=O)OCC(=O)c2c[nH]c3ccccc23)cc1OC the results were TRPML3 agonist 1, LANA-H2B inh 3, zfTRPN1 agonist 0, GPR7 antagonist 0, TAAR1 antag 62* and TAAR1 agonist 17.
`CCOC(=O)C1CSCCS(=O)(=O)N1Cc1ccc(F)cc1` (stereo not given) gave TAAR1 antag -13 and TAAR1 agonist 0.
`COc1ccc(C(CNC(=O)c2cccc(S(=O)(=O)N3CCc4ccccc43)c2)N(C)C)cc1` (stereo not given) gave LANA-H2B inh 1, TAAR1 antag 9 and TAAR1 agonist 3.
Screening CC(C)CN1CCN(Cc2ccc(CN3CCCCC3)s2)CC1CCO (stereo not given) returned TRPML3 agonist 1, LANA-H2B inh 41*, zfTRPN1 agonist 1, GPR7 antagonist -11, TAAR1 antag -10 and TAAR1 agonist 0.
Screening Clc1ccc(CCNc2ncnc3c2nnn3Cc2ccccc2)cc1 returned LANA-H2B inh 1, GPR7 antagonist 9, TAAR1 antag -32 and TAAR1 agonist 38*.
For O=C(CCC1CCN(C(=O)c2ccco2)CC1)NCc1ccc(F)cc1 the results were LANA-H2B inh -2, GPR7 antagonist 4, TAAR1 antag -4 and TAAR1 agonist 0.
`CN(C)S(=O)(=O)c1cccc(N=c2scc(-c3ccc4c(c3)NC(=O)CO4)n2CC2CCCO2)c1` (stereo not given) gave TRPML3 agonist 0, LANA-H2B inh -1, zfTRPN1 agonist 2, GPR7 antagonist 9, TAAR1 antag 53* and TAAR1 agonist 27.
Screening CN(CC(=O)Nc1ccccc1Br)C(=O)c1ccncc1 returned LANA-H2B inh 29*, GPR7 antagonist -6, TAAR1 antag -30 and TAAR1 agonist 4.
Screening COC(=O)c1cc2c(c3c4ccccc4n(S(=O)(=O)c4ccccc4)c13)C(=O)N(Cc1ccc(N(C)C)cc1)C2 returned TAAR1 antag -26 and TAAR1 agonist -2.

Compound activity as filed in PubChem BioAssay.
